Results as given in ChEMBL document CHEMBL1137361, “WB4101-related compounds: new, subtype-selective alpha1-adrenoreceptor antagonists (or inverse agonists?)” (J Med Chem, 2006).
The source made the active and inactive calls. The calls are words filed in the database; no cut-off is given here.

Key:
[1] = biological target: T1, Alpha-1D adrenergic receptor (Homo sapiens, UniProt P25100); experiment: Displacement of [3H]prazosin from cloned human adrenergic alpha 1D receptor expressed in CHO cells; assay type: cell-based
T1 sequence (P25100 whole entry): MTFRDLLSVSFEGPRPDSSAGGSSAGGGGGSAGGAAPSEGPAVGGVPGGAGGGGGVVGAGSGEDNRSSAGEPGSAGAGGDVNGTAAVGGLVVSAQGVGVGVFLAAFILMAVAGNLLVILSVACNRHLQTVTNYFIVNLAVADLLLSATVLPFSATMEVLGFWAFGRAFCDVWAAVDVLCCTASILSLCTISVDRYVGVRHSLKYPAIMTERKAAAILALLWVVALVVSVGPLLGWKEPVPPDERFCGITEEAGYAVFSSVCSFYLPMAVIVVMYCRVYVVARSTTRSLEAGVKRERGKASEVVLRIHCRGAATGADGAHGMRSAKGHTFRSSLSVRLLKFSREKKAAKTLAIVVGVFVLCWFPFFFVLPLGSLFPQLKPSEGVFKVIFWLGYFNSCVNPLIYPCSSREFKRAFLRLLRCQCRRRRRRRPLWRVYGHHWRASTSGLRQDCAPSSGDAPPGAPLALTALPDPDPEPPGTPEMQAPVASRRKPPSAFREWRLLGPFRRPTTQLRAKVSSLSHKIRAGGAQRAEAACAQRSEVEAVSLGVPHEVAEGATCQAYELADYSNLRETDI
In short: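 Radioligand binding with [3H]prazosin as the label. Membranes came from CHO cells expressing the cloned human receptor. Affinity is expressed as pKi.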

[2] = biological target: Adrenergic receptors; alpha-1 A & B (Homo sapiens) (UniProt P35348+P35368); experiment: Selectivity for human adrenergic alpha 1B receptor over human adrenergic alpha 1A receptor; assay type: protein assay
[3] = biological target: T2, Alpha-1A adrenergic receptor (Rattus norvegicus, UniProt P43140); experiment: Activity at adrenergic alpha 1A receptor assessed as antagonism of noradrenaline-induced contraction of Sprague-Dawley rat vas deferens; assay type: functional, tissue-based; settings: read-out: pA2 (converted)
T2 sequence (P43140 whole entry): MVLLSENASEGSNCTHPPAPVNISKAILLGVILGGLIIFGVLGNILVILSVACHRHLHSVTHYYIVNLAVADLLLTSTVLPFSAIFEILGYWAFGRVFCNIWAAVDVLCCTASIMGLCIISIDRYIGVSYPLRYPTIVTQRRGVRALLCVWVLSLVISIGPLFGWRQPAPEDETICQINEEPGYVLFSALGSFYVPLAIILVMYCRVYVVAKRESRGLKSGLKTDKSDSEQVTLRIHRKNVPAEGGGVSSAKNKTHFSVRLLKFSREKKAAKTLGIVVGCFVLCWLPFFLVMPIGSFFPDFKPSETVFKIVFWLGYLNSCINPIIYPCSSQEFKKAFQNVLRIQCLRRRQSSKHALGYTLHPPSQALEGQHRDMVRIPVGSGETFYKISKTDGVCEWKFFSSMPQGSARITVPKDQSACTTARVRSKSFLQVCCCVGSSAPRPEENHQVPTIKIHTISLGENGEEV
In short: (§1)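 Rat vas deferens, prostatic portion. Contraction was induced with (-)-noradrenaline, and blocking activity was measured as antagonism of that contraction.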

[4] = biological target: Alpha adrenergic receptor (1a and 1d) (Homo sapiens) (UniProt P35348+P25100); experiment: Selectivity for human adrenergic alpha 1A receptor over human adrenergic alpha 1D receptor
[5] = biological target: T2, Alpha-1A adrenergic receptor; experiment: Activity at adrenergic alpha 1A receptor assessed as antagonsim of noradrenaline-induced contraction of […]; assay type: functional, tissue-based, Sprague-Dawley; settings: read-out: pA2 (converted); in short: as §1
Cavia porcellus [6] = species: Cavia porcellus; experiment: Inverse agonist effect on calcium-induced increase in resting tension of calcium-depleted guinea pig thoracic aorta at 100 nM; assay type: functional
In short: (§2)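 Guinea pig thoracic aorta was calcium-depleted and preincubated with antagonist, then challenged with Ca2+. The Ca2+-induced increase in resting tone was compared with the increase after the same Ca2+ challenge in the absence of antagonist.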

[7] = biological target: T3, Alpha-2A adrenergic receptor (Rattus norvegicus, UniProt P22909); experiment: Activity at adrenergic alpha 2A receptor assessed as antagonism on clonidine-inhibited twitch responses of field-stimulated Sprague-Dawley rat vas deferens; settings: read-out: pA2 (converted)
T3 sequence (P22909 whole entry): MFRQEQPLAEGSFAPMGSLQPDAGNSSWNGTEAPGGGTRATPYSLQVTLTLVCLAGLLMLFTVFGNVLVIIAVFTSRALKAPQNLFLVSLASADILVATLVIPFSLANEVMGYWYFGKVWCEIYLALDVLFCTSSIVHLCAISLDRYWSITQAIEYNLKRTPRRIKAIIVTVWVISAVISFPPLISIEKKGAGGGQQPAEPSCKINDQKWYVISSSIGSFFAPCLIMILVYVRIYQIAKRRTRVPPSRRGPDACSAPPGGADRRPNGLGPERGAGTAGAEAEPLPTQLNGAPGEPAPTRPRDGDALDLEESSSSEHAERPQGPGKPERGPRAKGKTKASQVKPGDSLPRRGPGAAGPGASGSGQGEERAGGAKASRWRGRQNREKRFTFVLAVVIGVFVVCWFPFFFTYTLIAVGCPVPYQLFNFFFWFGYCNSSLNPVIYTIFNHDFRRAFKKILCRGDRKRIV

Cavia porcellus [8] = species: Cavia porcellus; experiment: Inverse agonist effect on calcium-induced increase in resting tension of calcium-depleted guinea pig thoracic aorta at 10 nM; assay type: functional; in short: as §2

Adrenergic receptors; alpha-1 A & B (Homo sapiens), sequence (P35348 whole entry, looked up): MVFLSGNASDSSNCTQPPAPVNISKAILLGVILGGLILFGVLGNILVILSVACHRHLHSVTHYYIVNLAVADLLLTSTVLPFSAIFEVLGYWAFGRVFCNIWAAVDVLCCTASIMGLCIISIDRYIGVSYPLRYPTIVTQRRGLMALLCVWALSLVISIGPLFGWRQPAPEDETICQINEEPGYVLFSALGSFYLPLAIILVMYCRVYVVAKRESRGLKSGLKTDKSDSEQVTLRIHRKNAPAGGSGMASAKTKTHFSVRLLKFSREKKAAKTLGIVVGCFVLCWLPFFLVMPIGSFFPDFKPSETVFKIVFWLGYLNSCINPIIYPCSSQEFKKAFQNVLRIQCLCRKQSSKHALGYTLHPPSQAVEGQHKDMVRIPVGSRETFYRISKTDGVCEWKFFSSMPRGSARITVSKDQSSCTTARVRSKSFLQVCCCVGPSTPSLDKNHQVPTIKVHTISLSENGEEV
Adrenergic receptors; alpha-1 A & B (Homo sapiens), sequence (P35368 whole entry, looked up): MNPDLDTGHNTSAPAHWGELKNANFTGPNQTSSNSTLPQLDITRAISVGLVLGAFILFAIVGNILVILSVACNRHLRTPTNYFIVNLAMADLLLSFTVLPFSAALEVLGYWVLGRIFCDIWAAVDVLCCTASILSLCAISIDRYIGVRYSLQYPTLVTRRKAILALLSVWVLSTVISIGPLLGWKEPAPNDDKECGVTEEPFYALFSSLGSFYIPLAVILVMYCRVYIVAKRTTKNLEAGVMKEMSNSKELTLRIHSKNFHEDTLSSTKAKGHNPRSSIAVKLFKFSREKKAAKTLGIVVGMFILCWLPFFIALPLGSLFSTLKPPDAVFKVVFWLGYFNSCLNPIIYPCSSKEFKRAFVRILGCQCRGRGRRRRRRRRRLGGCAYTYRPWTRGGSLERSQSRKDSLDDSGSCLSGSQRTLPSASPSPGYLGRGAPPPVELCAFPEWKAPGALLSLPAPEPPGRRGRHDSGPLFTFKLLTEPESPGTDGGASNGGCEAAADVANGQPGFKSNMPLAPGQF
Alpha adrenergic receptor (1a and 1d) (Homo sapiens), sequence (P35348 whole entry, looked up, one chain of several): as the sequence (P35348 whole entry, looked up) above

Compound	Ki [1]	Selectivity ratio [2]	Kb [3]	Selectivity ratio [4]	Kb [5]	Kb [7]	Activity (Cavia porcellus [6])	Activity (Cavia porcellus [8])
COc1cc(-c2ccccc2)ccc1OCCNC[C@H]1COc2ccccc2O1	214 nM	2.1	759 nM	2.5	–	–	–	–
COc1cccc(-c2ccccc2)c1OCCNC[C@H]1COc2ccccc2O1	3.39 nM	14.8	6.17 nM	2.8	–	–	–	inactive
COc1ccc2ccccc2c1OCCNC[C@@H]1COc2ccccc2O1	22.4 nM	18.6	58.9 nM	4.9	–	631 nM	–	inactive
COc1ccc2ccccc2c1OCCNC[C@H]1COc2ccccc2O1	6.61 nM	10	1.1 nM	4.2	–	1350 nM	–	Active
COc1ccc2c(c1OCCNC[C@H]1COc3ccccc3O1)CCCC2	14.5 nM	6.8	91.2 nM	5.1	–	–	–	–
COc1cccc(OC)c1OCCNC[C@H]1COc2cc3c(cc2O1)CCCC3	339 nM	22.9	> 10000 nM	13.5	–	–	–	–

The remaining compounds from weak to strong by Ki [1], led by results:

Ki [1]	Selectivity ratio [2]	Kb [3]	Selectivity ratio [4]	Kb [5]	Kb [7]	Compound	Activity (Cavia porcellus [6])	Activity (Cavia porcellus [8])
417 nM	26.3	3470 nM	12.3	–	> 10000 nM	COc1cccc(OC)c1OCCNC[C@H]1COc2cc3ccccc3cc2O1	–	–
148 nM	5.6	10.5 nM	2.2	42.7 nM	> 10000 nM	COc1ccc2ccccc2c1OCCNC[C@H]1COc2cc3c(cc2O1)CCCC3	Active	–
15.1 nM	1.9	> 10000 nM	2.7	–	–	COc1ccc(-c2ccccc2)cc1OCCNC[C@H]1COc2ccccc2O1	–	–
